According to the EternaBench riboswitch data:

Tested on: MS2 coat protein
Assay: apparent Kd, MS2 coat protein; higher = weaker binding; RNA-MaP array
Procedure, shortened: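 Apparent Kd values come from the median of binding-curve fits to single clusters. To obtain them, designed RNAs transcribed on an Illumina sequencing chip from sequenced DNA templates were incubated at room temperature with fluorescently labeled MS2 coat protein at 1.5 nM to 3 μM, with or without input ligand, for 0.8–1.5 h at the lowest and 10–20 min at the highest concentrations. Designs measured on fewer than 10 clusters were excluded.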

[1] = designed as: ON switch for flavin mononucleotide, no ligand
[2] = ligand present: flavin mononucleotide, designed as: ON switch for flavin mononucleotide
[3] = designed as: OFF switch for flavin mononucleotide, no ligand
[4] = ligand present: flavin mononucleotide, designed as: OFF switch for flavin mononucleotide
[5] = designed as: ON switch for tryptophan, no ligand
[6] = ligand present: tryptophan, designed as: ON switch for tryptophan

Sequence | apparent Kd [1] | apparent Kd [2] | apparent Kd [3] | apparent Kd [4] | other results
CGCUCGCGGCGGAAGGAUAUGUCUAUCCGGACAUGAGGAUCACCCAUGUAUGGGUACUUGCUGCAACAGAAGGUCCGUAUUAUAUG | 290 nM | 120 nM |  |  | 
CGCUGCCGAAGAGGAUAUCCCACGACCCAAACUGGAGAAGGCUUUAGGUUUUGCCGACAUGAGGAUCACCCAUGUGUCAGUGCA |  |  | 13.1 nM | 11.4 nM | 
CGCUGUUGGCAGGAUAUAUUCGCAGCCCAGGCAAUAGAAGGGCCGACAUGAGGAUCACCCAUGUGUCUACAGGG |  |  | 117 nM | 341 nM | 
CGGAAGUGCAGCGCUUAAAGUACAUGAGGAUCACCCAUGUGAAAGGAUAUAUCGAAGUCAAAAUAAUAGAAGGUUCAGUGGGAU |  |  | 22.6 nM | 21.1 nM | 
CGGAGUAUGACGGCCGCCACUUGCCGGGCGCAGCUGGCUGCUUGACAUGAGGAUCACCCAUGUCCAAGGACCGGGUCAUUCCUCG |  |  |  |  | apparent Kd [5]: 121 nM; apparent Kd [6]: 83.9 nM
CGGCAACUGUAGAAGGAGCAUCCCACAUCUAAGCUAGGAUAUACGUAAUGUAUGUACAUGAGGAUCACCCAUGUGUGCACCAGG |  |  | 26.4 nM | 24.2 nM | 
CGGGCCAUCUAAGGAUAUUUGCCGGCCCGAAGACAUGAGGAUCACCCAUGUGUGAACGGAUGUCGAAAGAAGGUAGACCUGGUC | 300 nM | 206 nM |  |  | 
CGUGGCAAUCAAGGAUAUCACUUCUAGAUACCGUGAGAAGGUGAGCGUCUCUGCAAAGAGCGGGACAUGAGGAUCACCCAUGUA | 255 nM | 162 nM |  |  | 
CUAAUUAUCGAGAAGGAACGACGCAUCACCGAUCUAGCACACAUGAGGAUCACCCAUGUACACCGUUAGGAUAUCGCAAACCAG |  |  | 8.46 nM | 9.82 nM | 
CUACCAAAUUGAGGAUAUAGCCUGGGAGAACCAAGUUCCAUGAAAUACAUGAGGAUCACCCAUGUCUAGAAGGCAACAAUGGCC |  |  | 92.4 nM | 145 nM | 
CUCCUGGCAGGAUAUACAUGAGGAUCACCCAUGUUCCGAGCGUCCCAAACGACACGGUGUAGAAGGGCCAAGAU |  |  | 12.8 nM | 17.3 nM | 
CUCUUGCGGUUAGGAUAUUCCCUUGAAAACAAUGAAGAAGGAACCAGAUGAUCACAUGUCCUACAUGAGGAUCACCCAUGUUAA |  |  | 353 nM | 211 nM | 
CUGUGAGUAGGAUAUGAUCACAAGUACAUGAGGAUCACCCAUGUGUGGCUCUGUACCGCCUCAGAAGGACUCGUCU |  |  | 28 nM | 94.8 nM | 
CUUAACAAAGGAUAUACACAAAUGAUUAAGGUGCCGGGAAAACAUGAGGAUCACCCAUGUAGAAGGUUGUAACA |  |  | 8.1 nM | 7.75 nM | 
CUUCAGGGUGCGGCCGCCACUUAUUAGGUGCUUGCGACGCCAGCACAUGAGGAUCACCCAUGUUCAAGGACCGGGCACCACCUUU |  |  |  |  | apparent Kd [5]: 11.5 nM; apparent Kd [6]: 12.6 nM
CUUGGCGCUCAGAAGGCCGUCCAUGCACGCGCUAGGACAUGAGGAUCACCCAUGUAUCUAUGGACGGAGGAUAUGAUUCUCUCG | 20.4 nM | 8.75 nM |  |  | 
CUUUUACAUGAGGAUCACCCAUGUUGUACAGGGUUAGGAUAUCUUAAUGUUAAGUUAAUGAGAGAAGGAACAGUCA | 149 nM | 94.8 nM |  |  | 
GAACAACAUGAGGAUCACCCAUGUGACAGCCGUCAAGGAUAUUCCGGGAAAGGAGGUCCGGAAGAAGGUGAUCGUA | 265 nM | 341 nM |  |  | 
GAACUGUGAGGAUAUACAUGAGGAUCACCCAUGUUUGUGUUGGCACGCACUCGGGCAAGUAGAAGGCACAGAUG |  |  | 44 nM | 73.7 nM | 
GAAUCAUGACAGAAGGCACGGAAUACCCGGCUGUGAGGAUAUGUUUGAAAACAGACAUGAGGAUCACCCAUGUCCGAAGUGUCU |  |  | 301 nM | 555 nM | 
GAAUGAAGCGAGAAGGGACCAAAUGGGCAGAAACUACAUGAGGAUCACCCAUGUAAAAUAGAUAGUCAGGAUAUCGGAAGAAAG |  |  | 36.4 nM | 31.8 nM | 

Sequence | apparent Kd [1] | apparent Kd [2] | apparent Kd [3] | apparent Kd [4] | other results
GACAUGAGGAUCACCCAUGUGAAAUUCAUGGCGAUAACAUCUGAGGAUAUGUGCAGCCGAGGAAGACAGAAGGCAGAAACACAA |  |  | 117 nM | 119 nM | 
GACCACAUGAGGAUCACCCAUGUCUUGGUCCGAGGACCGGUACGGCCGCCACUCGAGAGCCGUACAAAUAAACGGAGUGCCAUCA |  |  |  |  | apparent Kd [5]: 15.9 nM; apparent Kd [6]: 13.5 nM
GACGCGAGCGCACUUACAUGAGGAUCACCCAUGUGUUCCGAAAGAAGGGCUAGUGUACCCGCAGAGCAGGAUAUUUCGAUUUGC | 186 nM | 121 nM |  |  | 
GACGGCUCGACGGCCGCCACUCCCUCCGACUGAAGGCACAGUGGACAUGAGGAUCACCCAUGUCCGAGGACCGGGUCGAUCCUGG |  |  |  |  | apparent Kd [5]: 17.7 nM; apparent Kd [6]: 17.6 nM
GACGUGGAGUCAGGAUAUCGACGACAUUCUUAGCGAGAAGGGACCUAGCUUAGAUCAACAUGAGGAUCACCCAUGUCGAGUUUC |  |  | 21.7 nM | 20.4 nM | 
GCGAAGCAAGGAUAUGCCCGGCGAUACAUGAGGAUCACCCAUGUGAUGUAGUUAGUUGUAGCAGAAGGUGCGCGAU |  |  | 17.6 nM | 11.4 nM | 
GCGCGCGUAGUCAGGAUAUGGUAUAAGUAACUUGGCCAGAAGGGACAUGAGGAUCACCCAUGUGCAUUGCUAGC |  |  | 9.16 nM | 9.47 nM | 
GCGUGGCACUGCAUACACACAUGAGGAUCACCCAUGUAUAGUAGAAGGUUCUUCAGCGGGAACAGAAAGGAUAUACUGAUAGAU | 7.74 nM | 7.42 nM |  |  | 
GCGUUUGCCAAAGGAUAUCAACAUGUGUUGCUUGCAUUCCUAUACAUGAGGAUCACCCAUGUGGCUGAGAAGGUUGAACACUGG | 18.2 nM | 14.1 nM |  |  | 
GCUAGUUCACAGAAGGCGUCCGUGGGUGGCGCCUUACAUGAGGAUCACCCAUGUCAACCGUGCGACGAGGAUAUGUCAAUCGCA |  |  | 22.5 nM | 21.6 nM | 
GCUGACCAGGAGAAGGGAUACGGUCUCCUUGUGGAAAUGAACAUGAGGAUCACCCAUGUAUUAGAUCAGGAUAUCCAAUGGAGG |  |  | 13.4 nM | 14.4 nM | 
GCUGCACAUUCGGCCGCCACUGCUGUUACAGGAAGCUAUAGCUCACAUGAGGAUCACCCAUGUCCCAGGACCGGGAAAGUAUGGA |  |  |  |  | apparent Kd [5]: 72.9 nM; apparent Kd [6]: 65.9 nM
GCUGUAGAAGGAUAUCACAGGAUGGACAUGAGGAUCACCCAUGUUCUUUACUCCGCACCUUGAGAAGGUCUAAGUC |  |  | 6.27 nM | 5.88 nM | 
GGAAGUAGAUGUCAGGAUAUCAAAAGCAUAACAUGAGGAUCACCCAUGUCCAAAAGGCAGAGAAUUGAGAAGGGACGUAGGUUACA | 42.2 nM | 14.4 nM |  |  | 
GGAUAAACUCAGAAGGAACGGCUCAAGUAAUAGUAAGGAUAUGACUGUAGGACUACAUGAGGAUCACCCAUGUUGAUGAAACAG | 8.03 nM | 7.91 nM |  |  | 
GGAUCACAUGAGGAUCACCCAUGUAAAGACGAUACAGGAUAUGACAGAACACGCAUCGUUUCAGAAGGGUAUAGUG | 66.9 nM | 47.6 nM |  |  | 
GGAUGUAGACAGGAUAUUGCCAUUCCAAUGCGCCAAGAAGGGUCUACAUGAGGAUCACCCAUGUAAAGAAUAGG |  |  | 207 nM | 106 nM | 
GGGUACAUCUAGAAGGAGAAUCCUCUUGACAUGAGGAUCACCCAUGUCGUAGUCAAGACUAAAAUCUAGGAUAUAGCUGUGCGU |  |  | 233 nM | 165 nM | 
GGUAGUACCGUAGGAUAUUCCGCUUACAUGAGGAUCACCCAUGUGGCUGGUAUUUCGUCAAAGAAGAAGAAGGACGUCUGCGCG |  |  | 6.85 nM | 6.43 nM | 
GGUUCGCAUGUAGGAUAUCGCAAUAUAAACAUGAGGAUCACCCAUGUAACAAUGUAAACGGACAACGAGAAGGACAUCAACUCC | 44.6 nM | 22.8 nM |  |  | 
